# Assay results of several laboratories.
# Each line is one published result; the experiments were not run side by side.
# CAMK4: Calcium/calmodulin-dependent protein kinase type IV (CAMK4, Homo sapiens, UniProt Q16566)
# CASP3: Caspase-3 (CASP3, Homo sapiens, UniProt P42574)
# SMO D473H: Protein smoothened (SMO, Homo sapiens, UniProt Q99835, D473H)
Structure (SMILES),target,test,conditions,endpoint,result
Nc1ncc(-c2nc(N3CCOCC3)nc(N3CCOCC3)n2)c(C(F)F)n1,CAMK4,"binding, competition with immobilised ligand",10 µM,remaining binding,66%
O=C(Nc1cccnn1)N1CCN([C@@H]2CCOc3cc(C(F)(F)F)ccc32)CC1,CASP3,"cell-free assay, inhibitor",20 µM,inhibition,1%
Cc1nn(C)cc1-c1nc2c(N3CCN(Cc4ccc(Cl)cc4)CC3)c(Cl)cnc2[nH]1,CAMK4,"binding, competition with immobilised ligand",1 µM,remaining binding,100%
CCN(CC)CCCC[C@H](NC(=O)[C@H](CC(C)C)NC(=O)[C@H](C)NC(=O)[C@H](Cc1ccccc1)NC(=O)c1ccc(C(C)(C)C)cc1)C(=O)N[C@@H](CO)C(=O)OC,"Bromodomain and PHD finger-containing protein 3 (BRPF3, Homo sapiens, UniProt Q9ULD4)","thermal stability, DSF",25 µM,ΔTm,0 °C
CC1=C2C[C@H]3[C@@H](CC=C4C[C@@H](O)CC[C@@]43C)[C@@H]2CC[C@]12O[C@@H]1C[C@H](C)CN[C@H]1[C@H]2C,"Protein smoothened (SMO, Homo sapiens, UniProt Q99835)","GTPγS binding, agonist, radiometric",cell membranes,Emax,-99.2%
CC(C)[C@]12O[C@H]1[C@@H]1O[C@]13[C@]1(O[C@H]1C[C@H]1C4=C(CC[C@@]13C)C(=O)OC4)[C@@H]2O,"Ubiquitin carboxyl-terminal hydrolase 51 (USP51, Homo sapiens, UniProt Q70EK9)","enzyme activity, inhibitor",5 µM,inhibition,0%
Cc1cnc(-c2cc(N3CCN(C(=O)CCS(C)(=O)=O)CC3)ncc2Cl)c(C)c1,SMO D473H,"GTPγS binding, agonist, radiometric",cell membranes,Emax,-76.3%
C#Cc1n[nH]c2c(-c3cn(C(C)c4ccccn4)c(=O)[nH]c3=O)cc(F)cc12 (stereo not drawn),"AP2-associated protein kinase 1 (AAK1, Homo sapiens, UniProt Q2M2I8)","enzyme activity, inhibitor",1 µM,inhibition,4.8%
Cc1ncc(C)n2nc(/C=C/c3nc(N4CCCC4)cc(N4CCOCC4)n3)nc12,CASP3,"enzyme activity, inhibitor",10 µM,inhibition,0%
COc1ncccc1-c1cnn2ccc(N3CCN(C(=O)OC(C)C)CC3)nc12,CAMK4,"binding, competition with immobilised ligand",1 µM,remaining binding,100%
COc1cc(C(=O)NC(N)=Nc2ccc(C)c(NC(=O)c3ccc(-c4ccccc4)cc3)c2)cc(OC)c1OC,SMO D473H,"GTPγS binding, agonist, radiometric",cell membranes,Emax,-115%
CC[C@H](C)[C@@H](C(=O)O[C@@H](CC(C)C)C(=O)N[C@@H](CC(C)C)C(=O)N[C@@H](C)/C=C/C(=O)N1C(=O)C=C(OC)[C@@H]1C)N(C)C,"FP2A (Plasmodium falciparum, UniProt Q8I6U4)","enzyme activity, inhibitor, fluorescence",pH 6,kinact/KI,58600 M⁻¹ s⁻¹
